Experiment [1] has as its system A549. As to the kind of experiment: Induction of apoptosis in human A549 cells assessed as upregulation of Cyt c protein expression at 10 uM by Western blot analysis. The class given is functional, cell-based. Conditions: TDE = time-dependent effect. In outline:
(§1)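 A549 cells were exposed to 10 μM for different times and lysed in RIPA buffer with 1 mM PMSF. Protein (20 μg) was separated on 8-12% SDS-PAGE and transferred to PVDF. Membranes were blocked in 5% milk and incubated with primary antibodies overnight at 4 °C, then with anti-rabbit secondary. Bands were quantified by densitometry. Mean ± SD, ≥3 experiments.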
In general terms: A western blot detects proteins with antibodies after separation by electrophoresis.

Experiment [2] concerns A549. As to the kind of experiment: Antimigratory activity in human A549 cells assessed as reduction in wound healing incubated for 36 hrs by wound healing assay. Type of experiment: functional, cell-based. In outline: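 Confluent A549 monolayers, seeded at 1 × 10^5 cells/well, were scratched with a pipette tip. Medium was replaced with medium containing various concentrations and cells were incubated 36 h. Migration area was measured by microscopy and expressed as a percentage of control (control = 100%). Mean ± SD, ≥3 independent experiments.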

Experiment [3] has as its system A549. Briefly: Induction of apoptosis in human A549 cells assessed as necrotic cells at 50 uM incubated for 24 hrs by annexin V FITC and PI staining based flow cytometry (reference value: 2.43%). The class given is functional. In general terms: Flow cytometry measures light scatter and fluorescence of single cells or particles in a stream.
The test system of experiment [4] is A549. Briefly: Induction of apoptosis in human A549 cells assessed as early apoptotic cells at 50 uM incubated for 24 hrs by annexin V FITC and PI staining based flow cytometry (reference value: 0.53%). The class given is functional.
Experiment [5] deals with A549. As to the kind of experiment: Induction of apoptosis in human A549 cells assessed as early apoptotic cells at 25 uM incubated for 24 hrs by annexin V FITC and PI staining based flow cytometry (reference value: 0.53%). Type of experiment: functional.
In experiment [6] the test system is A549. As to the kind of experiment: Antiproliferative activity against human A549 cells assessed as reduction in cell proliferation incubated for 48 hrs by MTT assay. The class given is functional, cell-based. The conditions noted are these: A549, 48 h. In short, it runs like this: (§2)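 Log-phase cells were plated at 5 × 10^3/well in RPMI-1640 with 10% FBS and cultured 24 h. Compounds were added at graded concentrations (DMSO <0.1%) for 48 h. MTT (5 mg/mL) was added for about 4 h, formazan was dissolved in DMSO and A490 was read. IC50 was calculated from ≥3 independent experiments and reported as mean ± SD. Chrysin served as positive control.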

Experiment [7] has as its system A549. Briefly: Induction of apoptosis in human A549 cells assessed as downregulation of Akt protein expression at 10 uM by Western blot analysis. The conditions noted are these: TDE = time-dependent effect. The class given is functional, cell-based. In outline:
as §1

For experiment [8], the system named is A549. Briefly: Inhibition of colony formation in human A549 cells culture in 0.3% RPMI-1640 medium agar assessed as decrease in size and number of colonies formed incubated for 20 days by NBT staining based assay. Type of experiment: functional, cell-based. In outline: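 A549 cells at 1 × 10^5 cells/mL were treated with various concentrations in 0.3% medium-agar layered over 0.6% medium-agar. Cultures were kept at 37 °C and 5% CO2. Methods give 14 days; the figure legend gives 20 days. Colonies were stained with 1.5 mg/mL NBT and counted as a percentage of control. Mean ± SD, ≥3 experiments.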

Experiment [9] has as its system A549. Briefly: Induction of apoptosis in human A549 cells assessed as upregulation of p53 protein expression at 10 uM by Western blot analysis. The class given is functional, cell-based. Conditions: TDE = time-dependent effect. In outline: as §1
The test system of experiment [10] is A549. As to the kind of experiment: Induction of apoptosis in human A549 cells assessed as upregulation of p21 protein expression at 10 uM by Western blot analysis. Type of experiment: functional, cell-based. The conditions noted are these: TDE = time-dependent effect. In short, it runs like this: as §1
For experiment [11], the system named is A549. Briefly: Induction of apoptosis in human A549 cells assessed as upregulation of Bax protein expression at 10 uM by Western blot analysis. The class given is functional, cell-based. Conditions: TDE = time-dependent effect. In outline: as §1
The test system of experiment [12] is A549. As to the kind of experiment: Induction of apoptosis in human A549 cells assessed as necrotic cells at 25 uM incubated for 24 hrs by annexin V FITC and PI staining based flow cytometry (reference value: 2.43%). The class given is functional.
Experiment [13] relates to A549. As to the kind of experiment: Induction of apoptosis in human A549 cells assessed as viable cells at 5 uM incubated for 24 hrs by annexin V FITC and PI staining based flow cytometry (reference value: 95.7%). The class given is functional. The conditions noted are these: A549, 24 h, read-out: Activity.
Experiment [14] relates to A549. Briefly: Induction of apoptosis in human A549 cells assessed as upregulation of p53 protein expression incubated for 24 hrs by Western blot analysis. The class given is functional, cell-based. In outline: (§3)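 A549 cells were treated with various concentrations for 24 h and lysed in RIPA buffer with 1 mM PMSF. Protein (20 μg) was resolved on 8-12% SDS-PAGE and transferred to PVDF. Membranes were blocked in 5% milk and probed with primary antibodies overnight at 4 °C, then with anti-rabbit secondary. Bands were quantified by densitometry. Mean ± SD, ≥3 experiments.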

In a further experiment the test system is K562. As to the kind of experiment: Antiproliferative activity against human K562 cells assessed as reduction in cell proliferation incubated for 48 hrs by MTT assay. The class given is functional, cell-based. Conditions: K562, 48 h. In outline: as §2
The test system of experiment [15] is A549. Briefly: Induction of apoptosis in human A549 cells assessed as increase in caspase 8 activity at 100 uM incubated for 24 hrs by colorimetry relative to control. Type of experiment: functional. In outline: (§4)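 A549 cells were plated at 3 × 10^5/well and cultured 12 h, then treated with various concentrations for 24 h. Cells were lysed on ice for 60 min. Lysate containing 200 μg protein was incubated with caspase-3, -8 or -9 colorimetric substrate at 37 °C for 4 h in the dark, and A405 was read. Activation = (treated − blank)/(control − blank). Mean ± SD, ≥3 experiments.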

Experiment [16] relates to A549. As to the kind of experiment: Induction of apoptosis in human A549 cells assessed as downregulation of Akt protein expression incubated for 24 hrs by Western blot analysis. The class given is functional, cell-based. In outline:
as §3

The test system of experiment [17] is A549. As to the kind of experiment: Induction of apoptosis in human A549 cells assessed as increase in caspase 3 activity incubated for 24 hrs by colorimetry. The class given is functional, cell-based. In outline:
as §4

For experiment [18], the system named is A549. As to the kind of experiment: Induction of apoptosis in human A549 cells assessed as viable cells at 50 uM incubated for 24 hrs by annexin V FITC and PI staining based flow cytometry (reference value: 95.7%). The class given is functional. The conditions noted are these: A549, 24 h, read-out: Activity.
In experiment [19] the test system is A549. Briefly: Inhibition of colony formation in human A549 cells cultured in plate assessed as decrease in size and number of colonies formed incubated for 10 days by crystal violet staining based fluorescence microscopy. The class given is functional, cell-based. In outline:
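Log-phase A549 cells were seeded at 1 × 10^3/well and cultured 24 h. Medium containing various concentrations was added and cells were grown 10 days. Colonies were fixed in 4% paraformaldehyde for 30 min, stained with 0.1% crystal violet and imaged by microscopy. Colony percentage was calculated relative to control colonies. Mean ± SD, ≥3 experiments.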

The test system of experiment [20] is A549. Briefly: Induction of apoptosis in human A549 cells assessed as increase in caspase 3 activity at 100 uM incubated for 24 hrs by colorimetry relative to control. The class given is functional. In outline:
as §4

In experiment [21] the test system is A549. Briefly: Induction of apoptosis in human A549 cells assessed as increase in caspase 9 activity incubated for 24 hrs by colorimetry. The class given is functional, cell-based. In outline: as §4
Experiment [22] relates to A549. Briefly: Induction of apoptosis in human A549 cells assessed as late apoptotic cells at 5 uM incubated for 24 hrs by annexin V FITC and PI staining based flow cytometry (reference value: 1.32%). The class given is functional.
Experiment [23] concerns A549. Briefly: Induction of apoptosis in human A549 cells assessed as viable cells at 25 uM incubated for 24 hrs by annexin V FITC and PI staining based flow cytometry (reference value: 95.7%). The class given is functional. The conditions noted are these: A549, 24 h, read-out: Activity.

One may read the IC50 as the concentration at which inhibition is half-maximal. `CN1C(=O)C2(C(C#N)=C(N)Oc3cc4oc(-c5ccccc5)cc(=O)c4c(O)c32)c2cc(Br)ccc21` (centres undefined): the Activity result in the experiment on A549 [1] is “Tde”; in the experiment with A549 [3], 6.11%; with A549 [4], 9.33%; in the experiment on A549 [5] it was 9.8%; with A549 [9] it was “Tde”; in the experiment on A549 [10], “Tde”. In addition, the Activity result is “Tde” in the experiment on A549 [11]; 2.97% with A549 [12]; “Dose-dependent effect” in the experiment on A549 [14]; “Dose-dependent effect” with A549 [17]; “Dose-dependent effect” in the experiment on A549 [21]; 6.73% in the experiment on A549 [22]. Also, the inhibition result in the experiment with A549 [2] was “Dose-dependent effect”; with A549 [7], “Tde”; in the experiment with A549 [8], “Dose-dependent effect”; in the experiment with A549 [16] it was “Dose-dependent effect”; in the experiment on A549 [19], “Dose-dependent effect”. Also, the IC50 worked out at 3.15 µM with A549 [6] and 4.1 µM in the experiment with K562. Also, the viability at 5 µM in the experiment with A549 [13] amounted to 85%. Besides, the “fold change (FC)” value amounted to 2.98 in the experiment on A549 [15] and 5.24 in the experiment on A549 [20]. In the experiment with A549 [18], the viability at 50 µM was determined as 59.8%. The viability at 25 µM in the experiment with A549 [23] stood at 73.5%.

The values are drawn from ChEMBL document CHEMBL4304827, “Design, synthesis and evaluation of structurally diverse chrysin-chromene-spirooxindole hybrids as anticancer agents” (Bioorg Med Chem, 2019).
